Screening results from PubChem BioAssay.
MCL1-BIM inh – inhibitors of human MCL1 binding to BIM-BH3 peptide | Q07820 | inhibition, % at 10.9 µM | hit rate 0.68% among 320,000 | GST-MCL1 / FITC-Bim-BH3 fluorescence polarization | AID 2057;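 active means inhibition above the mean inhibition of all tested compounds plus 3 SD, set per campaign, cut at about 40% in these data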;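 further: higher means more loss of mP so more displacement of Bim peptide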
RBBP9 inh – blocks human serine hydrolase RBBP9; O75884; recombinant RBBP9, FP-Rh probe fluorescence polarization; inhibition, % at 7.94 µM; hit rate 0.2% among 220,000;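 active means inhibition above the campaign mean of all tested compounds plus 3 SD, cut at about 14% in these data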
Target sequence (O75884 whole entry, looked up): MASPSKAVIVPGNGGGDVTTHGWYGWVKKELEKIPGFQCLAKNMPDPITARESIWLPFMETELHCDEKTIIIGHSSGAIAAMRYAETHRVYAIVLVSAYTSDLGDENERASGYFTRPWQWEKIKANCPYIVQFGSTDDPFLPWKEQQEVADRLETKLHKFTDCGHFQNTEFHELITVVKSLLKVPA
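Measured by – fluorescence polarization · Test system – RBBP9 protein · Input – 2.5 µM RBBP9 dispensing solution, before mixing · Measure – percent inhibition from mP, scaled between DMSO and no-protein wells · Benchmarks – DMSO-treated enzyme wells and wells lacking RBBP9 · Times – preincubation 30 min plus labeling 45 min at 25 °C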
EBV gp42 inh – blocks Epstein-Barr virus glycoprotein 42 binding; Fluorescence polarization binding assay, mP read-out; inhibition, % (tested at 21.74 µM); hit rate 0.42% among 220,000; in the data active means inhibition above about 50%
Target sequence (Q1HVG2 whole entry, looked up): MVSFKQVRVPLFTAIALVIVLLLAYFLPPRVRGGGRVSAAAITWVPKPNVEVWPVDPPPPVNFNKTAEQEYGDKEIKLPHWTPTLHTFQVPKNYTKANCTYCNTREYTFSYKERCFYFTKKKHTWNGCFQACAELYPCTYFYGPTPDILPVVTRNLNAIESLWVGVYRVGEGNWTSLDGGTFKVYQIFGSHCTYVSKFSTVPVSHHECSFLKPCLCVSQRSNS
Mcl1 Bid PPI – Mcl-1/Bid interaction inhibition; Q07820; TR-FRET Mcl-1/Bid-Dy647 peptide binding, 1536-well; inhibition, % at 21.7 µM; hit rate 0.97% among 220,000; AID 1021;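 active means compounds that cut the binding signal by more than half at the single screening dose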;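 further: His-tagged Mcl-1 with europium anti-His antibody binding Bid BH3 peptide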
Mcl1-Noxa inh – Mcl-1/Noxa interaction inhibition; hit rate 1.5% among 220,000; TR-FRET Mcl-1/Noxa peptide binding, 2 h; inhibition, % at 21.7 µM; Q07820;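 active means compounds that cut the protein-peptide binding signal by more than 50% relative to plate controls in a single-dose test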;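 further: His-tagged Mcl-1 with rhodamine Noxa BH3 peptide and terbium anti-His antibody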
Bim-Mcl-1 – inhibitors of Bim-Mcl-1 interaction, human | Q07820 | Bead-based flow cytometry, Bim peptide-Mcl-1 binding | inhibition, % at 10 µM | hit rate 0.1% among 190,000 | AID 1009; in the data active means inhibition above about 40%
A number is an active result; 0 = inactive; - = no result given. This is a sample that favours compounds with a hit; in the whole collection about 2.2% have one here.

SMILES	MCL1-BIM inh	RBBP9 inh	EBV gp42 inh	Mcl1 Bid PPI	Mcl1-Noxa inh	Bim-Mcl-1
COc1ccc2nc(/N=C/c3c(C)[nH]n(-c4ccc(C)cc4)c3=O)sc2c1	0	0	0	0	0	0
Cc1cc(S(=O)(=O)NCc2cccnc2)ccc1F	0	-	-	-	-	-
COc1ccc(/C=C/C(=O)Nc2ccc(NC(C)=O)cc2)cc1S(=O)(=O)N1CCOCC1	0	0	0	0	0	-
FC(F)(F)c1nc(=S)c2ccccc2[nH]1	-	0	0	0	0	86
COc1ccc(C(=O)N2CCc3[nH]nc(-c4ccccc4)c3C2)cc1	0	-	-	-	-	-
Cc1ccc(-c2nnc(N3CC(C)OC(C)C3)c3ccccc23)cc1 (configuration not stated)	0	0	0	90.6	0	0
CCOc1ccc(C(C)NC(=O)C2CCC2)cc1 (configuration not stated)	0	0	0	0	0	0
CCCCCCn1c(=O)[nH]c2nc3cc(N)c(C)cc3nc2c1=O	-	0	148.3	0	0	0
CSc1nc(N(CCO)CCO)c2sc3nc(-c4ccco4)c4c(c3c2n1)CCC4	-	0	56	80	107	0
O=C(N/N=C/c1sc2ccccc2c1O)c1cccc2ccccc12	0	0	0	0	0	0
CN1/C(=C\C=O)C(C)(C)c2ccccc21	0	0	0	0	0	0
COc1cccc(-c2nc3c(c(=O)[nH]c(=O)n3Cc3ccccc3)n2CCO)c1OC(F)F	0	-	-	-	-	-
COc1cccc(CN(C(=O)/C=C/c2ccc(Cl)cc2)C2CCS(=O)(=O)C2)c1 (configuration not stated)	0	0	0	84	0	0
Cc1ccc(NCC(=O)c2ccccc2)cc1Cl	0	0	0	0	0	0
C/C(=N\NC(=O)c1cc(-c2cccc([N+](=O)[O-])c2)n[nH]1)c1ccccc1O	0	0	0	73	58	0
Cc1cccc(C(=O)O/N=C(\N)c2cccc([N+](=O)[O-])c2)c1	0	0	0	0	0	0
N#CCc1nn(Cc2ccc(F)cc2)c(=O)c2ccccc12	0	-	-	-	-	-
N#C/C(=C\Nc1ccc2cn[nH]c2c1)c1nc(-c2ccc(Cl)cc2)cs1	0	0	0	58.1	52.7	0
COc1ccccc1CNC(=O)/C=C/c1ccc(S(=O)(=O)NCc2ccco2)cc1	0	0	0	0	0	0
CCOc1ccc(NC(=O)CCCNC(=O)Cn2cnc3sc(C)c(C)c3c2=O)cc1	0	-	-	-	-	-
CC(C)=C1C(=O)NN(c2cccc(Cl)c2)C1=O	0	0	0	0	0	0
COc1ccc2nc3ccccc3nc2c1N	0	0	0	0	55	-
COc1cc(NC(=O)c2cc3ccccc3cc2O)c(OC)cc1Cl	0	0	0	0	61	-
CCOC(=O)C1=C(C)NC2=C(C(=O)CC(C)(C)C2)C1c1ccc2c(c1)CCCN2C (configuration not stated)	0	0	0	0	94	0
O=C1CC(Nc2ccc(N3CCOCC3)cc2)C(=O)N1c1cccc(C(F)(F)F)c1 (configuration not stated)	0	0	0	53	0	0
SMILES	MCL1-BIM inh	RBBP9 inh	EBV gp42 inh	Mcl1 Bid PPI	Mcl1-Noxa inh	Bim-Mcl-1
Cc1cc2oc(C(=O)Nc3ccc(S(=O)(=O)Nc4nccs4)cc3)cc(=O)c2cc1Cl	0	0	0	0	61.5	0
COCCNCC(=O)Nc1ccccc1Sc1ccccc1	0	0	0	0	0	0
CC(=O)Nc1nc2cc3c(cc2s1)OCO3	0	0	0	0	0	0
O=C(C1=C[C@@H](c2ccc(C(F)(F)F)cc2)C[C@@H](OCc2ccc(CO)cc2)O1)N1CCN(Cc2ccccc2)CC1	0	0	0	0	81	0
COc1cc2c(=O)n(Cc3ccccc3)c(=O)n(CC(=O)NCc3ccco3)c2cc1OC	-	0	0	52.5	0	0
COc1ccc(CNc2ncnc3sccc23)cc1	0	-	-	-	-	-
Cc1[nH]n(-c2ncc(-c3ccccc3)s2)c(=O)c1C(c1ccc(Cl)cc1)C(C#N)C#N (configuration not stated)	0	0	0	0	81	0
N#C/C(C(=O)c1ccccc1)=C1/SC=C(N)N1c1ccccc1	-	0	0	0	55.2	0
CC(=O)c1ccc2noc(-c3ccc(Cl)cc3)c2c1	0	0	0	0	0	0
COc1cc(C(=O)NCC(c2ccco2)N2CCOCC2)cc(OC)c1OC (configuration not stated)	0	-	-	-	-	-
